A word on the inhibition: it is the relative decrease from the control value, in per cent. The term IC50 denotes the concentration at which inhibition is half-maximal.

Experimental findings from ChEMBL document CHEMBL2390882, “Synthesis and biological evaluation of novel thiazolidinone derivatives as potential anti-inflammatory agents” (Eur J Med Chem, 2013) are described below.

Structures are written as SMILES. Values joined by “and” are separate entries in the source; they are usually repeats but may differ in a detail not shown here. Equal values may be shown once. Active and inactive are the calls of the source. No cut-off for these calls is given here.

The subject of data set [1] is RAW264.7. Briefly: Cytotoxicity against mouse RAW264.7 cells assessed as cell viability at 20 uM after 48 hrs by MTT assay. The data set is classed as cell-based. The note with it: raw264.7, 48 h. Put shortly:
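RAW264.7 cells seeded at 5000/well in 1640 medium with 5% heat-inactivated serum and grown 24 h before treatment. Compounds (DMSO stock) tested at 20 µM final for 48 h. MTT (5 mg/ml in 0.9% NaCl) added for 3 h, formazan dissolved in DMSO, absorbance read at 570 nm.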
A general note: Tetrazolium assays rely on reduction of a dye to a coloured formazan, in cell work by metabolically active cells.

For data set [2], the system named is RAW264.7. Briefly: Antiinflammatory activity in mouse RAW264.7 cells assessed as inhibition of LPS-induced IL6 release at 10 uM incubated for 2 hrs prior to LPS challenge measured after 22 hrs by ELISA relative to LPS-treated control. As to conditions: for inhibition at 10 µM: Mus musculus, RAW264.7. It is filed as functional. A digest of the protocol: (§1)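 RAW 264.7 macrophages in DMEM with 10% heat-inactivated FBS, plated at 4.0×10⁵/plate overnight. Pretreated 2 h with compound at 10 µM (curcumin 10 µM as reference), then LPS 0.5 µg/ml for 22 h. Medium cytokine measured by mouse ELISA kit and normalized to cell-lysate total protein. Expressed as % of LPS control, mean ±SEM of 4 independent experiments.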

The subject of data set [3] is RAW264.7. As to the kind of experiment: Antiinflammatory activity in mouse RAW264.7 cells assessed as inhibition of LPS-induced TNFalpha release at 10 uM incubated for 2 hrs prior to LPS challenge measured after 22 hrs by ELISA relative to LPS-treated control. It is filed as functional. Put shortly: as §1
On the technique in general: In an ELISA, binding on a coated surface is turned into a signal by an enzyme label.

The subject of data set [4] is RAW264.7. Briefly: Antiinflammatory activity in mouse RAW264.7 cells assessed as inhibition of LPS-induced TNFalpha release incubated for 2 hrs prior to LPS challenge measured after 22 hrs by ELISA. It is filed as functional, cell-based. A digest of the protocol: (§2)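 RAW 264.7 cells plated at 1.2×10⁶/plate overnight, pretreated 2 h at 0.3, 1.1, 3.3 and 10 µM, then stimulated with LPS 0.5 µg/ml for 22 h. Secreted cytokine quantified by ELISA and normalized to total cell protein, given as % of LPS control. IC50 derived from the concentration-response, 3-5 independent experiments.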

For data set [5], the system named is RAW264.7. As to the kind of experiment: Antiinflammatory activity in mouse RAW264.7 cells assessed as inhibition of LPS-induced IL6 release incubated for 2 hrs prior to LPS challenge measured after 22 hrs by ELISA. The data set is classed as functional, cell-based. A digest of the protocol:
as §2

Data set [6] has as its system Mus musculus. As to the kind of experiment: Antiinflammatory activity in C57BL/6 mouse assessed as decrease in LPS-induced septic death at 15 mg/kg, ip administered 15 mins prior to LPS challenge measured every 1 day for 7 days relative to LPS-treated control. Also on record: dose 15 mg/kg. It is filed as functional, organism-based. A digest of the protocol:
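Male C57BL/6 mice, 18-22 g ([…]), acclimatized at least 7 days. Drug at 2 mg/mL in macrogol 15 hydroxystearate (5-10%) with or without MCT (0.5-2%), dosed i.p. 15 min before LPS (20 mg/kg i.v.). Vehicle controls received 10% solubilizer with 2% MCT. Survival recorded daily for 7 days, n=12 per group.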

Data set [7] concerns Mus musculus. As to the kind of experiment: Antiinflammatory activity in LPS-treated C57BL/6 mouse assessed as survival rate at 15 mg/kg, ip administered 15 mins measured every 1 day for 7 days relative to LPS-treated control. The data set is classed as functional. As to conditions: C57BL/6, ip, route intraperitoneal. Put shortly:
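Male C57BL/6 mice (18-22 g, acclimatized ≥7 days) got LPS 20 mg/kg i.v. and drug 15 mg/kg i.p. either 15 min before or 15 min after. The drug was given at 2 mg/mL in macrogol 15 hydroxystearate (5-10% final), with or without MCT (0.5-2%), dissolved at 37 °C. Controls received vehicle. Survival was recorded daily for 7 days, with 12 mice per group.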

`O=c1/c(=C/c2c[nH]c3ccccc23)sc2nc3ccccc3n12`: in data set [1], the Activity result is “Non-toxic”. Moreover, the inhibition at 10 µM in data set [2] was over 50%. In data set [3], the inhibition entry is “Active”.
Consider `CCOC(=O)C1=C(C)N=c2s/c(=C\c3cccn3C)c(=O)n2C1c1ccccc1` (centres undefined), for which the IC50 in data set [4] is over 10 µM; in data set [5] it was 6.39 µM. In addition, in data set [1], the Activity result was “Non-toxic”. Further, the “inhibition (INH)” value in data set [2] is 50% and 87%. For the same molecule, the inhibition at 10 µM in data set [3] came out at 60%.
As to `COc1cc(/C=c2\sc3nc4ccccc4n3c2=O)ccc1O`, the Activity entry in data set [1] is recorded as “Non-toxic”. Besides, the inhibition result in data set [2] and in data set [3] was “Active” throughout.
For `Cc1ccc(/C=c2\sc3n(c2=O)CCN=3)s1`, the Activity entry in data set [1] is “Non-toxic”. The inhibition entry in data set [2] is “Active”. The inhibition at 10 µM in data set [3] was over 50%.
Consider `O=c1/c(=C/c2c[nH]c3ccccc23)sc2ncnn12`, for which, in data set [1], the Activity result is recorded as “Non-toxic”. The inhibition at 10 µM in data set [2] is over 50%. The inhibition entry in data set [3] is “Active”.
For the molecule `CCOc1ccc(Br)cc1/C=c1\sc2nc3ccccc3n2c1=O`, the Activity result in data set [1] is “Non-toxic”. Also, the inhibition entry in data set [2] and in data set [3] was “Active” each time.
With `CCOC(=O)C1=C(C)N=c2s/c(=C\c3cccc4ccccc34)c(=O)n2C1c1ccccc1` (centres undefined), in data set [1], the Activity result is “Non-toxic”. Further, the inhibition result in data set [2] and in data set [3] was “Active” each time.
On to `Cc1ccc(/C=c2\sc3ncnn3c2=O)s1`, for which the Activity entry in data set [1] is listed as “Non-toxic”. The inhibition result in data set [2] and in data set [3] was “Active” throughout.
With `Cc1ccc(/C=c2\sc3nc4ccccc4n3c2=O)c(C)c1`, the Activity entry in data set [1] is listed as “Non-toxic”. Also, the inhibition entry in data set [2] and in data set [3] was “Active” in each case.
As for `O=c1/c(=C/c2ccc(N3CCOCC3)cc2)sc2n1CCN=2`, in data set [1], the Activity entry was “Non-toxic”. Moreover, the inhibition at 10 µM in data set [2] is over 50%. The inhibition result in data set [3] was “Active”.
`CCOC(=O)C1=C(C)N=c2s/c(=C\c3ccc(N4CCOCC4)cc3)c(=O)n2C1c1ccccc1` (centres undefined): the concentration for half-maximal inhibition (IC50) in data set [4] was 4.17 µM; in data set [5], 0.83 µM. In addition, the inhibition result in data set [4] and in data set [5] was “Dose-dependent effect” each time. Besides, the Activity entry in data set [1] is “Non-toxic”. In addition, the result in data set [6] was inactive. Also, the survival at 15 mg/kg in data set [7] amounted to 70%. For the same molecule, the inhibition at 10 µM in data set [2] was determined as 92%; in data set [3] it was 62%.
`O=c1/c(=C/c2ccc(N3CCOCC3)cc2)sc2nc3ccccc3n12`: the Activity result in data set [1] is reported as “Non-toxic”. The inhibition entry in data set [2] and in data set [3] was “Active” in each case.
As for `COc1ccc(/C=c2\sc3nc4ccccc4n3c2=O)cc1O`, in data set [1], the Activity result is recorded as “Non-toxic”. Further, the inhibition entry in data set [2] and in data set [3] was “Active” each time.
`CCOC(=O)C1=C(C)N=c2s/c(=C\c3ccccc3F)c(=O)n2C1c1ccccc1` (centres undefined): the Activity result in data set [1] is given as “Non-toxic”. The inhibition result in data set [2] and in data set [3] was “Active” in each case.
`O=c1/c(=C/c2ccccc2[N+](=O)[O-])sc2nc3ccccc3n12`: the Activity result in data set [1] was “Non-toxic”. Also, the inhibition result in data set [2] and in data set [3] was “Active” each time.
`O=c1/c(=C/c2ccc3ccccc3c2)sc2nc3ccccc3n12`: in data set [1], the Activity result is “Non-toxic”. In addition, the inhibition result in data set [2] and in data set [3] was “Active” each time.
Turning to `COc1cccc(/C=c2\sc3ncnn3c2=O)c1OC`, in data set [1], the Activity result was “Non-toxic”. The inhibition entry in data set [2] and in data set [3] was “Active” in each case.
Consider `O=c1/c(=C/c2ccccc2Br)sc2ncnn12`, for which the Activity entry in data set [1] was “Non-toxic”. The inhibition at 10 µM in data set [2] and in data set [3] was over 50% in each case.
Regarding `CCOC(=O)C1=C(C)N=c2s/c(=C\c3ccccc3Br)c(=O)n2C1c1ccccc1` (centres undefined), the Activity result in data set [1] is listed as “Non-toxic”. In addition, the inhibition entry in data set [2] and in data set [3] was “Active” each time.
Regarding `COc1ccccc1/C=c1\sc2nc3ccccc3n2c1=O`, the Activity entry in data set [1] is “Non-toxic”. Also, the inhibition entry in data set [2] and in data set [3] was “Active” in each case.
As to `CCOC(=O)C1=C(C)N=c2s/c(=C\c3ccc(C)s3)c(=O)n2C1c1ccccc1` (centres undefined), the Activity entry in data set [1] is reported as “Non-toxic”. Further, in data set [2], the inhibition at 10 µM was over 50%. In addition, the inhibition entry in data set [3] is “Active”.
For `CCOC(=O)C1=C(C)N=c2s/c(=C\c3ccc(C)cc3C)c(=O)n2C1c1ccccc1` (centres undefined), the Activity entry in data set [1] is “Non-toxic”. Besides, the inhibition result in data set [2] and in data set [3] was “Active” in each case.
Take `O=c1/c(=C/c2cccs2)sc2nc3ccccc3n12`: the Activity result in data set [1] is on record as “Non-toxic”. For the same molecule, the inhibition result in data set [2] and in data set [3] was “Active” throughout.
`Cc1ccc(/C=c2\sc3nc4ccccc4n3c2=O)s1`: in data set [1], the Activity entry is listed as “Non-toxic”. Also, the inhibition result in data set [2] and in data set [3] was “Active” each time.
With `O=c1/c(=C/c2cccc(Cl)c2Cl)sc2nc3ccccc3n12`, in data set [1], the Activity entry was “Non-toxic”. In addition, the inhibition result in data set [2] and in data set [3] was “Active” in each case.
With `O=c1/c(=C/c2ccc(N3CCOCC3)cc2)sc2ncnn12`, in data set [1], the Activity result is recorded as “Non-toxic”. In addition, the inhibition at 10 µM in data set [2] and in data set [3] was over 50% in each case.
For `O=c1/c(=C/c2ccccc2Cl)sc2nc3ccccc3n12`, the Activity entry in data set [1] is “Non-toxic”. In addition, the inhibition entry in data set [2] and in data set [3] was “Active” in each case.
Consider `O=c1/c(=C/c2ccccc2Br)sc2nc3ccccc3n12`, for which the Activity entry in data set [1] is given as “Non-toxic”. The inhibition result in data set [2] and in data set [3] was “Active” each time.
In the case of `O=c1/c(=C/c2ccccc2F)sc2nc3ccccc3n12`, the Activity entry in data set [1] was “Non-toxic”. Further, the inhibition entry in data set [2] and in data set [3] was “Active” in each case.
With `O=c1/c(=C/c2ccccc2Cl)sc2n1CCN=2`, the Activity result in data set [1] was “Non-toxic”. The inhibition result in data set [2] and in data set [3] was “Active” each time.
Turning to `Cn1cccc1/C=c1\sc2n(c1=O)CCN=2`, the Activity result in data set [1] is “Non-toxic”. Moreover, the inhibition at 10 µM in data set [2] and in data set [3] was over 50% each time.
With `CCOC(=O)C1=C(C)N=c2s/c(=C\c3cccc(OC)c3O)c(=O)n2C1c1ccccc1` (centres undefined), the Activity entry in data set [1] is “Non-toxic”. Besides, the inhibition entry in data set [2] and in data set [3] was “Active” throughout.
